Variants at the floor of the assay were thinned out. Some results are limits rather than exact numbers.

To fix the notation:
B1: tRNA (parent)
chain: GUUCCGUUGGCGUAAUGGUAACGCGUCUCCCUCCUAAGGAGAAGACUGCGGGUUCGAGUCCCGUACGGAACG

The variants in the data set derive from B1. In words: yeast fitness relative to wild type (ratio to wild type); higher = fitter; tRNA-Arg(CCU), competitive growth, 37 C, YPD. The gist of the method: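 Genotype frequency changes were the basis for Darwinian fitness relative to wild type. The frequencies came from 100-nucleotide paired-end sequencing of gene amplicons from the start population and each end population of pooled yeast strains with tRNA-Arg(CCU) gene variants at the native locus. Competition ran in YPD at 37°C for 24 hours in six replicates, genotypes needed ≥ 100 starting reads, and estimates < 0.5 were set to 0.5.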
As for GUUCCGUUGGGGUAAUGGUAACGCGUCUCCCUCCUCAGGAGAAGACUGCGGGUUCGAGUCCCGUACGAAACG, the yeast fitness worked out at 0.506. On to GUUCCGUUGGGGUAAUGGUCACGCGUCUCCCUCCUAAGGAGAAGGCUGCGGGUUCGAGUCCCGUACGGAUCG, for which the yeast fitness was ≤ 0.5. Take GUUCCGUUGGGGUAAUGGUAACGCGUCUCCCUCCUAAGGGGAAGGCUGCGGAUUCGAGUCCCGUACGGAACG: the yeast fitness was found to be 0.577. The figure for GUUCCGUUGGGGUAAUGGUAACGCGUCUCCCUCCUUAGGAGAAGUCUGCGCGUUUGAGUCCCGUACGGAACG is ≤ 0.5; for GUUCCGUUGGGGUAAUGGUUACGCGUCUCCCUCCUAACGAGAAGACUGCAGGUUCGAGUCCCGUACGGAACG it is 0.569. The same measure for GUUCCGUUGGGGUAAUGGUCACGCGUCUCCCUCCUAAGGAGAAGACUGCGGGUUCGAGUCCCGUACGGAACG: 0.615.

With GUUCCGUUGGGGUAAUGGUUACGCGUCUCCCUCCUAAGGAGAAGACUGCGGGUUCGAGUCCCGUACGGAACG, the yeast fitness turned out to be 0.692. The figure for GUUCCGUUGGGGUAAUGGUAACGCGUCUCCCUCCUAAGGAGCAGACUGCGGGUUCGUGUCCCGUACGGAACG is 0.564. The same measure for GUUCCGUUGGGGUAAUGGUGACGCGUCUCCCUCCUAAGGAGAAGACGGCGGGUUCGAGUCCCGUACGGAACG: ≤ 0.5.

GUUCCGUUGGGGUAAUGGUUACGACUCUCCCUCCUAAGGGGAAGACUGCGGGUUCGACUCCCGUACGGAACG: the yeast fitness was ≤ 0.5. The figure for GUUCCGUUGGGGUAAUGGUAACGCGUCUCCCUCCUCAGGAGAUGACUGCGGGUUCGAGUCCCGUACGGAACG is ≤ 0.5. For the variant GUUCCGUUGGGGUAAUGGUGACGCGUCUCCCUCCUAAGGAGAAGACUGCGGGCUCGAGUCCCGUACGGAACG, the yeast fitness is ≤ 0.5. The same measure for GUUCCGUUGGGGUAAUGGUAACGCGUCUCCCUCCUAAGGCGAAGACUGCGGGUUCGAGUCUCGUACGGAACG: ≤ 0.5; for GUUCCGUUGGGGUAAUGGUUACGCGUCUCCCUCCUAAGGAGAAGACUGCGGGUUCAAGUUCCGUACGGAACG: 0.678. The figure for GUUCCGUUGGGGUAAUGGUAGCGCGUCUCCGUCCUAAGGAGGAGACUGCGGGUUCGAGUCCCGUACGGAACG is ≤ 0.5. GUUCCGUUGGGGUAAUGGUAACGCGUCUCCCUCCUAAGGGGAAGACUGCGGGUUCGAGUCCCGUACGGAACG: the yeast fitness worked out at 0.567.

On to GUUCCGUUGGGGUAAUGGUACGGCGUCUCGCUCCUAAGGAGAAGUCUGCGGGUUCGAGUCCCGUACGGAACG, for which the yeast fitness amounted to 0.558. The figure for GUUCCGUUGGGGUAAUGGUAACGCGUCUCCCUCCUGAGGAGAAGACUGCGGGUUCGAGUCCCGUACUGCACG is ≤ 0.5. The same measure for GUUCCGUUGGGGUAAUGGUAUCGCGUAUCCCUCCUAAGGAGAAGACUGCGGGUUCGAGUCGCGUACGGAACG: 0.531. For the variant GUUCCGUUGGGGUAAUGGUAGCCCGUCUCACUCCUAAGGAGAAGACUGCGGGUUCGAGUCCCGUACGGAACG, the yeast fitness is 0.733.

GUUCCGUUGGGGUAAUGGUCACGCGUCUCCCUCCUAAGGAGAAGACUGGGGGUUCGAGUCCCGUACGGAACG: the yeast fitness is ≤ 0.5. With GUUCCGUUGGGGUAAUGGUAACGCGUCUCCCUCCUACGGAGGAGACUGCGGGUUCGAGUCCCGUACGGAACG, the yeast fitness was ≤ 0.5. On to GUUCCGUUGGGGUAAUGGUAACGCGUCUCCCUCCUUAGGAGAAGACUGCGGGUUCGAGUCCCGUACGGAACG, for which the yeast fitness is ≤ 0.5.

GUUCCGUUGGGGUAAUGGUAACGCGUCUCCCUCCUGAGGAGAAGACUGCGGGUUCGAGUCCCGUACGGAACG: the yeast fitness was 0.692. The same measure for GUUCCGUUGGGGUAAUGGUAACGCGUCUCCCUCCUAAGGGGAAGACUGCGGGUUCGAGUCACGUACGGAACG: 0.605. The figure for GUUCCGUUGGGGUAAUGGUAACGCGUCUCCCUCCUUAGGAGAAGACUGCGGGUACGAGUCCCGCACGGUACG is ≤ 0.5.

Turning to GUUCCGUUGGGGUAAUGGUGACGUGUCCCCCUCCUAAGGAGAAGACUGCGGGUUCGAGUCCCGUACGGAACG, the yeast fitness was ≤ 0.5. For the variant GUUCCGUUGGGGUAAUGGUAACGCGUCUCCCUCCUACGGAGAAGACUGCGGGUUCGAGUCCGGUAUGGAACG, the yeast fitness is ≤ 0.5. The figure for GUUCCGUUGGGGUAAUGGUAACGCGUCUCCCUCCUACGGAGAAGACUGCGGGUUCGAGUCCCGUAGGUAACG is ≤ 0.5. The same measure for GUUCCGUUGGGGUAAUGGUAUCGCGUCUCCCUCCAAAGGAGAAGACUGCGGGUUCGAGUCCCGUACGGAACG: ≤ 0.5. Regarding GUUCCGUUGGGGUAAUGGUAACGCGUCUCCCUCCUAAGGAGCAGACUGCGGGUUCGAGUCCCGUACGCAACG, the yeast fitness is ≤ 0.5.

As for GUUCCGUUGGGGUAAUGGUAGCGCGUCUCCCUCCUAACGACAAGACUGCGGGUUAGAGUCCCGUCCGGAACG, the yeast fitness was 0.525. GUUCCGUUGGGGUAAUGGUAGCGCGUCUCCCUCCUAAGGAGAACACUGCGGGUUCGAGUCAUGUAUGGAACG: the yeast fitness was ≤ 0.5. For GUUCCGUUGGGGUAAUGGUAUCGCGUCUCCCUCCUAAGGUGAAGACUGCGGGUACGAGUCCCGUACGGAACG, the yeast fitness was found to be 0.681.

For the variant GUUCCGUUGGGGUAAUGGUACCGCGACUCCCUCUUAAGGAGAAGACUGCGGGUUCGAGUCCCGUACGGAACG, the yeast fitness was ≤ 0.5. The figure for GUUCCGUUGGGGUAAUGGUAACGCGUCUCCCUCCUAGGGAGAAGACUGCGCGUUCGGGUCCCGUAUGGAACG is ≤ 0.5. The same measure for GUUCCGUUGGGGUAAUGGUCACGUGUCUCCCUCCUCAGGAGAAGACAGCGGGUUCCAGUGCCGUACGGAACG: ≤ 0.5; for GUUCCGUUGGGGUAAUGGUCACGGGUCUCCCUCCUAAGGAGAAGACUGCGGGUUCGAGUCCCGUAUGGAACG: ≤ 0.5. Regarding GUUCCGUUGGGGUAAUGGUAACGCGUCUCCCUCCUACGGAGAAGAGUAUGGGUUCGAGUCCCGUACGGAACG, the yeast fitness was ≤ 0.5. The same measure for GUUCCGUUGGGGUAAUGGUUACGCGUCUCGCUCCUAAGGAGAAGACUGGGGGGUCGAGUCCCGUACGGAACG: 0.571. The figure for GUUCCGUUGGGGUAAUGGUCACGCGUCUCCCUCCUAAGGAGAGGACUGCGGGUUCGAGCCCCGUACGGAACG is ≤ 0.5. The same measure for GUUCCGUUGGGGUAAUGGUACCGCGUCUCCCUCCUUAGGAGAAGACUGCGGGUUCGAGUCCCGUACGGAACG: 0.511; for GUUCCGUUGGGGUAAUGGUAUCGCGUCUCCCUCCUUAGGAGAAGACUGCGGGUUCGAGUCCCGUACGGAACG: ≤ 0.5. Regarding GUUCCGUUGGGGUAAUGGUAUCGCGUCUCCGUCCUAAGGAGAAGACUGCGGGUUCGAGUCCCGUACGGAACG, the yeast fitness is ≤ 0.5. The figure for GUUCCGUUGGGGUAAUGGUCACGUGUCUCCCUCCUCAGGAGAAGACUGCGGGUUCGAGUCCCGUAUAGAACG is ≤ 0.5. The same measure for GUUCCGUUGGGGUAAUGGUAACGCGUCUCCCUCCUUAGGAGAAGACUGCGGGUUCGAGUCCCGUAUGGAACG: ≤ 0.5; for GUUCCGUUGGGGUAAUGGUAUCGGGUCUCCCUCCUAAGGAGAAGACUGCGAGUUCGAGUCCCGUACGGAACG: ≤ 0.5; for GUUCCGUUGGGGUAAUGGUAUCGCGUCUCCCUCCUAAGGAGAAGACUGCGGGUUUGAGUCCCGUACGGAACG: ≤ 0.5. The same measure for GUUCCGUUGGGGUAAUGGUAACGCGUCUCCCUCCUCAGGAGAAGACUGCGGGUUCAAGUCCCGUGCGGAACG: ≤ 0.5; for GUUCCGUUGGGGUAAUGGUAACGCGUCUCCCUCCUAUGGAGAAGACUGCGGGUUUGCGUCCCGUACGGAACG: ≤ 0.5; for GUUCCGUUGGGGUAAUGGUAACGCGUCUCCCUCCUAAGGGGAAGACUGCGGGUUCGAGUUCCGCACGGAACG: ≤ 0.5. Consider GUUCCGUUGGGGUAAUGGUAACGCGUCUCCCUCCUACGGAGAAGACUGCGGGUUCGAGUCCCGUACGGAACG, for which the yeast fitness came to 0.606. Turning to GUUCCGUUGGGGUAAUGGUCACGGGUCUCCCUCCUAAGGAGAAGACUGCGGGUUCGAGUCCCAUAUGGAACG, the yeast fitness was ≤ 0.5. The figure for GUUCCGUUGGGGUAAUGGUCACGUGUCUCCCUCCUCAGGAGAAGACAGCGGGUUCGAGUCCCGUAUGGAACG is ≤ 0.5. The same measure for GUUCCGUUGGGGUAAUGGUCACGGGUCUCCCUCCUAGGGAGAAGACUGCGGGUUCGAGUCCCGUACGGAACG: 0.542.

Turning to GUUCCGUUGGGGUAAUGGUAACGCGUCUCCCUCCUGAGAAGAAGACUGCGGGUUCAAGUCCCGUACGGAACG, the yeast fitness is ≤ 0.5.

Regarding GUUCCGUUGGGGUAAUGGUGACGCGUCUCCCUCCUAAGGAGAAGACUGCGGGUUCGAGUCCAGUACGGAACG, the yeast fitness is ≤ 0.5. The same measure for GUUCCGUUGGGGUAAUGGUGACGUGUCUCCGUCCUAAGGAGAAGACUGCGGGUUCGAGUCCCGUACGGAACG: ≤ 0.5; for GUUCCGUUGGGGUAAUGGUAACGCGUCUCCCUCCUUUGGAGAAGACUGCGGGUUUGAGUCCCGUACGGAACG: ≤ 0.5. In the case of GUUCCGUUGGGGUAAUGGUAACGCGUCUCCCUCCUAAGGAGGAGUCCGCGGGUUCGAGUCCCGCACGGACCG, the yeast fitness was ≤ 0.5. The same measure for GUUCCGUUGGGGUAAUGGUUAGGCGUCUCCCUCCUAAGGAGACGACUGCGGGUUCGAGUCCCGUACGGAACG: ≤ 0.5; for GUUCCGUUGGGGUAAUGGUUACGCGUCUCGCUCAUAAGGAGACGACUGCGGGUUCGAGUCCCGUACGGCACG: 0.76. The same measure for GUUCCGUUGGGGUAAUGGUAGCGCGUCUGCCUCCUAAGGCGAAGACUGCGGGUACGAGUCCCGUACGGAACG: ≤ 0.5; for GUUCCGUUGGGGUAAUGGUAACGCGUCUCCCUCCUAAGGAGGAGUCUGCGGGUUCGAGUCCCGUACGGAACG: ≤ 0.5; for GUUCCGUUGGGGUAAUGGUUACGCGUGUUCCUCCUAAGGAGAAGACUGCGGGUUCGAGUCCUGUACGGAACG: ≤ 0.5.

On to GUUCCGUUGGGGUAAUGGUCACGCGUCUCCCUCCUAAGGAGAAGACUGCGGGUUAGAGUCCCGUACCGAACG, for which the yeast fitness is ≤ 0.5. The same measure for GUUCCGUUGGGGUAAUGGUAACGCGUCUCCCUCCUACGGAGAAGACUGCGAGUUCGAGUCCCGUACAGAACG: ≤ 0.5. For GUUCCGUUGGGGUAAUGGUCACGCGUCUCCCUCCUAAGGAGCAGACUGCGGGUUCGUGUCCCGUACGGAACG, the yeast fitness was ≤ 0.5.

Turning to GUUCCGUUGGGGUAAUGGUAACGCGUCUCCCUCCUACGGAGAAGAGUACGGGUUCGAGUCCCGUACGGAACG, the yeast fitness was ≤ 0.5. As to GUUCCGUUGGGGUAAUGGUAACGCGUCUCCCUCCUAGGGAGAAGACUGCGGCUUCGAGUCCCGUACGGAUCG, the yeast fitness turned out to be 0.57.

Turning to GUUCCGUUGGGGUAAUGGUUACGACUCUCCCUCCUAAGGAGAUGACUGCGGGUUCGAGUCCCGUACGGAACG, the yeast fitness is ≤ 0.5.

Regarding GUUCCGUUGGGGUAAUGGUCACGGGUCUCCCUCCUAAGGAGAAGACUGCGGGUUCGAGUCCCGUACGGAACG, the yeast fitness was ≤ 0.5. The same measure for GUUCCGUUGGGGUAAUGGUCACGCGUCUCCCUCCUAAGGAGCAGACUGUGGGUUCGUGUCCCGUACGGAACG: ≤ 0.5; for GUUCCGUUGGGGUAAUGGUAUCGCGCCUCCCUCCUAAGGAGAAGACUGCGGGGUCGAGUCCCGUACGGAACG: 0.696; for GUUCCGUUGGGGUAAUGGUAUCGCGUCUCCCUCCUAAGGAGAAGACUGCGCGUUCGAGUCCCGUACGGAACG: ≤ 0.5.

The values above are taken from the RNAGym collection of RNA variant scans (doi:10.1126/science.aae0568).
